In the RNAGym collection of RNA variant scans (doi:10.1126/science.aae0568):
This sample holds only a part of the variants without activity.

B1: tRNA (parent)
chain: GUUCCGUUGGCGUAAUGGUAACGCGUCUCCCUCCUAAGGAGAAGACUGCGGGUUCGAGUCCCGUACGGAACG

Variants of: B1
Experiment: yeast fitness relative to wild type (ratio to wild type); higher = fitter; tRNA-Arg(CCU), competitive growth, 37 C, YPD
Method in brief: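 Genotype frequency changes were the basis for Darwinian fitness relative to wild type. The frequencies came from 100-nucleotide paired-end sequencing of gene amplicons from the start population and each end population of pooled yeast strains with tRNA-Arg(CCU) gene variants at the native locus. Competition ran in YPD at 37°C for 24 hours in six replicates, genotypes needed ≥ 100 starting reads, and estimates < 0.5 were set to 0.5.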

| Variant | yeast fitness |
| --- | --- |
| GUUCCGUUGGCGUAAUGGUAACGCGUCUCCCUCCUAGGAAGAAGCCUGCGGGUUCGAGUCCCGUACGGAACG | 0.635 |
| GUUCCGUUGGCGUAAUGGUAACGCGUCUCCCUCCUAGGAAGAAGACUGCGGGUUCGAGUCCCGUACGGAACG | 0.638 |
| GUUCCGUUGGCGUAAUGGUAACGCGUCUCCCUCCUAGGGGGAAGACUGUGGGUUCGAGUCCCGUACGGAACG | 0.501 |
| GUUCCGUUGGCGUAAUGGUAACGCGUCUCCCUCCUAGGGAGAAGACUACGGGUUCGAGUCCCGUACGGAACG | 0.768 |
| GUUCCGUUGGCGUAAUGGUAACGCGUCUCCCUCCUAGGGAGAAGACGGCGGAUUCGAGUCCCGUACGGAACG | ≤ 0.5 |
| GUUCCGUUGGCGUAAUGGUAACGCGUCUCCCUCCUACGGAGAAGACUGCGGGUUCGAGCCCCGUACGGAACG | 0.699 |
| GUUCCGUUGGCGUAAUGGUAACGCGUCUCCCUCCUAGGGAGAAGACUGCGGGUUUGAGUCCCGUACGGAACG | 0.519 |
| GUUCCGUUGGCGUAAUGGUAACGCGUCUCCCUCCUACAGAGAAGACUGCGGGUUCGAGUCCCGUAUGGAACG | 0.587 |
| GUUCCGUUGGCGUAAUGGUAACGCGUCUCCCUCCUAGGGAGAAGACUGCGGGUUCGGGUCCCGCACGGAACG | ≤ 0.5 |
| GUUCCGUUGGCGUAAUGGUAACGCGUCUCCCUCCUAGGGAGCAGACUGCGGGUUCGAGUCCCGUUCGGCACG | ≤ 0.5 |
| GUUCCGUUGGCGUAAUGGUAACGCGUCUCCCUCCUAGGGAGAAGACUGCGGGUUCCAGUCCCGUACGGCACG | ≤ 0.5 |
| GUUCCGUUGGCGUAAUGGUAACGCGUCUCCCUCCUACGGAGAAGACUGCGGGUUCGAGUCCCGUAAGGAACG | 0.659 |
| GUUCCGUUGGCGUAAUGGUAACGCGUCUCCCUCCUACGGAGAAGACUGCGAGCUCGAGUCCAGUACGGAACG | ≤ 0.5 |
| GUUCCGUUGGCGUAAUGGUAACGCGUCUCCCUCCUAGGGAGAAGACUGCGGCUUCGAGUCCCGUACGGAUCG | 0.552 |
| GUUCCGUUGGCGUAAUGGUAACGCGUCUCCCUCCUACGGAGAAGACCGCGAGUUCGAGUCCCGUACGGAACG | ≤ 0.5 |
| GUUCCGUUGGCGUAAUGGUAACGCGUCUCCCUCCUAGGGAGAAGACUCUGGGUUCGAGUACCGUUCGGAACG | ≤ 0.5 |
| GUUCCGUUGGCGUAAUGGUAACGCGUCUCCCUCCUAGGGAGAAGACUGCGGGUUCGAGUCUCGUACGGAACG | 0.785 |
| GUUCCGUUGGCGUAAUGGUAACGCGUCUCCCUCCUAGGGAGAAGACUGCGGGUUCGAGUCCCGUACCGAACG | 0.79 |
| GUUCCGUUGGCGUAAUGGUAACGCGUCUCCCUCCUAGGGAGAAGACUGAGGGUUCAAGUCCCGUACGGAACG | 0.607 |

| Variant | yeast fitness |
| --- | --- |
| GUUCCGUUGGCGUAAUGGUAACGCGUCUCCCUCCUAGGGAGAAGACUGGGGGUUUCAGUCCCGUACGAAACG | ≤ 0.5 |
| GUUCCGUUGGCGUAAUGGUAACGCGUCUCCCUCCUACGGAGAAGACUGCGAGUUCGAGUCCCGUACGGAACG | 0.605 |
| GUUCCGUUGGCGUAAUGGUAACGCGUCUCCCUCCUAGGAAGAAGACUGCGGGUUCGAGUCCUAUACGGAACG | ≤ 0.5 |
| GUUCCGUUGGCGUAAUGGUAACGCGUCUCCCUCCUACGAAGAAGACUGCGGGUUCGAGUGCCGUAAGGAACG | ≤ 0.5 |
| GUUCCGUUGGCGUAAUGGUAACGCGUCUCCCUCCUAGGGAGUAGACUGCGGGUUCGAGUCCAGUCCGGAACG | ≤ 0.5 |
| GUUCCGUUGGCGUAAUGGUAACGCGUCUCCCUCCUACGGAGAACACUGCGGGUUCGAGUCCCGUACGGAACG | 0.758 |
| GUUCCGUUGGCGUAAUGGUAACGCGUCUCCCUCCUAGGGAGAAGACUGCGGGUUUGAGUCCCAUACGGAACG | ≤ 0.5 |
| GUUCCGUUGGCGUAAUGGUAACGCGUCUCCCUCCUAGGGAGAAAACUGCGGGUUCGAGUCCCGUCCGGAACG | 0.561 |
| GUUCCGUUGGCGUAAUGGUAACGCGUCUCCCUCCUAGGAAGAAGAGUGCGGGCUCGAGUCCUGUACGGCACG | ≤ 0.5 |
| GUUCCGUUGGCGUAAUGGUAACGCGUCUCCCUCCUAGGGUGAAGACUGCGGGUUCGAGUCCCGUGCGGAACG | 0.571 |
| GUUCCGUUGGCGUAAUGGUAACGCGUCUCCCUCCUAGGGAGAAGACUGCGGGUUCGAGUCCCGUACGGAUCG | 0.741 |
| GUUCCGUUGGCGUAAUGGUAACGCGUCUCCCUCCUACGGAGAAGACUGCGGAAUCGAGUCCCGUACGGAACG | 0.566 |
| GUUCCGUUGGCGUAAUGGUAACGCGUCUCCCUCCUAGGGAGUAGACUCUGGGUUCGAGUCCCGUGCGGAACG | ≤ 0.5 |
| GUUCCGUUGGCGUAAUGGUAACGCGUCUCCCUCCUACGGAGAAGACUGCGGGUUCGAGUCCCGAACGGAACG | 0.729 |
| GUUCCGUUGGCGUAAUGGUAACGCGUCUCCCUCCUACGGAGAAGACUGCGGGUUCGAGUCCCGUACGCAACG | 0.764 |
| GUUCCGUUGGCGUAAUGGUAACGCGUCUCCCUCCUAGGGAGAUGACUGCGGGUUCGAGUCCCGUCCGGAACG | 0.627 |
| GUUCCGUUGGCGUAAUGGUAACGCGUCUCCCUCCUAGGGAGAAGAUUGCGGGUUCGAGUCCGGUACGGAACG | 0.533 |
| GUUCCGUUGGCGUAAUGGUAACGCGUCUCCCUCCUACGGAGAAGACCGCGAGUUCGAGUCCCGUACAGAACG | ≤ 0.5 |
| GUUCCGUUGGCGUAAUGGUAACGCGUCUCCCUCCUAGGGAGAAGACUGCGGGUUCGAGUCCAGUACGGAACG | 0.582 |
